The source made the active and inactive calls. The calls are words filed in the database; no cut-off is given here.
Assays:
[1] = biological target: T1, Adenosine receptor A1 (Homo sapiens) (UniProt P30542); assay: Agonist activity at human adenosine A1 receptor expressed in CHOk1 cells assessed as potentiation of R-PIA-induced ERK1/2 phosphorylation at 3 uM; assay type: functional, cell-based
T1 sequence (whole entry): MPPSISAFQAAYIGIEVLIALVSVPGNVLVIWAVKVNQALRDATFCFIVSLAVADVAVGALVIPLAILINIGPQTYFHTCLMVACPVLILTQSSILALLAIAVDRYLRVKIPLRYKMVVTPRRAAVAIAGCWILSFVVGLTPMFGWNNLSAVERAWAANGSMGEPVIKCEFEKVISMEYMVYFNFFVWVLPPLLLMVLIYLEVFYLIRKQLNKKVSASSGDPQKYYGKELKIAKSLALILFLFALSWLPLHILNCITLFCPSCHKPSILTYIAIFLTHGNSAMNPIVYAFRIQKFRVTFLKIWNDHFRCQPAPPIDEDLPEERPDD
Outline: (§1)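 FlpIn-CHO cells stably expressing human A1AR were seeded at 50,000/well and kept in serum-free DMEM/20 mM HEPES for at least 4 h. They were pretreated for 30 min with 1 U/mL adenosine deaminase, then for 30 min at 37 °C with compound at 3 or 10 μM.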

[2] = biological target: T1, Adenosine receptor A1 (Homo sapiens); assay: Agonist activity at human adenosine A1 receptor expressed in CHOk1 cells assessed as potentiation of R-PIA-induced ERK1/2 phosphorylation at 10 uM; assay type: functional, cell-based; outline: as §1
Adenosine receptor A1 [3] = biological target: T2, Adenosine receptor A1 (Homo sapiens, UniProt P30542); assay: Allosteric modulatory activity at human adenosine A1 receptor expressed in CHOk1 cells assessed as drug level causing half maximal allosteric effect on [125I]-ABA dissociation from receptor-G protein ternary complex by dissociation kinetic binding assay; assay type: cell-based
T2 sequence (P30542 whole entry): T1 sequence (whole entry)

[4] = biological target: T1, Adenosine receptor A1 (Homo sapiens); assay: Agonist activity at human adenosine A1 receptor expressed in CHOk1 cells assessed as induction of ERK1/2 phosphorylation at 10 uM relative to R-PIA; assay type: functional, cell-based; outline: as §1
[5] = biological target: T1, Adenosine receptor A1 (Homo sapiens); assay: Allosteric modulatory activity at human adenosine A1 receptor expressed in CHOk1 cells assessed as [125I]-ABA-receptor-G protein ternary complex remaining after 10 mins of radioligand dissociation at 50 uM by dissociation kinetic binding assay; assay type: cell-based
Outline: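 Membranes (10 μg) from CHO-K1 cells stably expressing human A1AR were equilibrated for 90 min at room temperature with 0.5 nM [125I]-ABA in 10 mM HEPES pH 7.2, 0.5 mM MgCl2 and 1 U/mL adenosine deaminase. Modulator (0.1–50 μM final) was added for 30 min. Dissociation was started with 100 μM orthosteric antagonist plus 25 μM GTPγS for 10 min, then samples were filtered and counted. K-score is the % specific binding remaining; EC50 comes from a variable-slope sigmoidal fit.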

Adenosine receptor A1 [6] = biological target: T2, Adenosine receptor A1; assay: Antagonist activity at human adenosine A1 receptor expressed in CHOk1 cells assessed as inhibition of R-PIA-induced ERK1/2 phosphorylation; assay type: functional, cell-based; conditions: read-out: pA2 (converted)
Outline: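 Human A1AR FlpIn-CHO cells were serum-starved and pretreated for 30 min with 1 U/mL adenosine deaminase. Modulator (0.3, 1, 3, 10 or 30 μM) or none was then added for 30 min at 37 °C. Full R-PIA concentration–response curves followed, with 5 min stimulation. ERK1/2 phosphorylation was measured by AlphaScreen SureFire and normalized to the 6 min 3% FBS response.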

Q: Which Activity [1] does the source give for `CC(C)(C)OC(=O)N1CCc2c(sc(N)c2C#N)C1` here?
A: inactive

Q: And the Activity [2]?
A: inactive

Q: What about the EC50 (Adenosine receptor A1 [3]) of the same molecule?
A: > 20 µM

Q: What about the Activity [4] of the same molecule?
A: inactive

Q: What about the Activity [5] of the same molecule?
A: 22.9%

Q: `CN1CCc2c(sc(N)c2C(=O)NCc2ccccc2)C1` was tested. Which Activity [1] did it give?
A: inactive

Q: And the Activity [2]?
A: inactive

Q: What about the EC50 (Adenosine receptor A1 [3]) of the same molecule?
A: 12 µM

Q: What about the Activity [4] of the same molecule?
A: inactive

Q: And the Activity [5]?
A: 87.2%

Q: What does the source list for `Nc1sc2c(c1C(=O)NCc1cccc(C(F)(F)F)c1)CCN(Cc1ccccc1)C2`?
A: Activity [1]: inactive; Activity [2]: inactive; EC50 (Adenosine receptor A1 [3]): 15.5 µM; Activity [4]: inactive; Activity [5]: 46.9%

Q: What does the source list for `CN1CCc2c(sc(N)c2C(=O)NCc2cccc(Cl)c2)C1`?
A: Activity [1]: inactive; Activity [2]: inactive; EC50 (Adenosine receptor A1 [3]): 13.2 µM; Activity [4]: inactive; Activity [5]: 88%

Q: For `CN1CCc2c(sc(N)c2C(N)=O)C1`, which Activity [1] is on record?
A: inactive

Q: What about the Activity [2] of the same molecule?
A: inactive

Q: What about the EC50 (Adenosine receptor A1 [3]) of the same molecule?
A: > 20 µM

Q: And the Activity [4]?
A: inactive

Q: And the Activity [5]?
A: 19.8%

Q: With `CCOC(=O)c1c(N)sc2c1CCN(C(=O)[C@H](CSC(c1ccccc1)(c1ccccc1)c1ccccc1)NC(=O)OC(C)(C)C)C2` as the molecule, how does the Activity [1] read?
A: inactive

Q: What about the Activity [2] of the same molecule?
A: inactive

Q: What about the EC50 (Adenosine receptor A1 [3]) of the same molecule?
A: 7.9 µM

Q: And the Activity [4]?
A: inactive

Q: And the Activity [5]?
A: 93.2%

Q: For `NNC(=O)c1c(N)sc2c1CCN(Cc1ccccc1)C2`, which Activity [1] is on record?
A: inactive

Q: And the Activity [2]?
A: inactive

Q: What about the EC50 (Adenosine receptor A1 [3]) of the same molecule?
A: 8.9 µM

Q: And the Activity [4]?
A: inactive

Q: What about the Activity [5] of the same molecule?
A: 82.9%

Q: Which Activity [1] does the source give for `CC(C)(C)OC(=O)N1CCc2c(sc(N)c2C(=O)O)C1` here?
A: inactive

Q: And the Activity [2]?
A: inactive

Q: And the EC50 (Adenosine receptor A1 [3])?
A: 12.1 µM

Q: And the Activity [4]?
A: inactive

Q: And the Activity [5]?
A: 66.1%

Q: `CN1CCc2c(sc(N)c2C(=O)NNc2ccccc2)C1` was tested. Which Activity [1] did it give?
A: inactive

Q: What about the Activity [2] of the same molecule?
A: inactive

Q: And the EC50 (Adenosine receptor A1 [3])?
A: 11.5 µM

Q: And the Activity [4]?
A: inactive

Q: What about the Activity [5] of the same molecule?
A: 83.1%

Q: Which results are given for `NC(=O)c1c(N)sc2c1CCN(Cc1ccccc1)C2`?
A: Activity [1]: inactive; Activity [2]: inactive; EC50 (Adenosine receptor A1 [3]): > 20 µM; Activity [4]: inactive; Activity [5]: 19.1%

Q: `Nc1sc2c(c1C(=O)NNc1ccccc1)CCN(Cc1ccccc1)C2` was tested. Which Activity [1] did it give?
A: inactive

Q: And the Activity [2]?
A: inactive

Q: And the EC50 (Adenosine receptor A1 [3])?
A: 7.8 µM

Q: And the Activity [4]?
A: inactive

Q: And the Activity [5]?
A: 55.4%

Q: With `CCOC(=O)c1c(N)sc2c1CCN(C(=O)[C@@H](Cc1ccc(Cl)cc1)N(C)C(=O)OC(C)(C)C)C2` as the molecule, how does the Activity [1] read?
A: inactive

Q: What about the Activity [2] of the same molecule?
A: inactive

Q: What about the Kb (Adenosine receptor A1 [6]) of the same molecule?
A: 1.82 µM

Q: And the EC50 (Adenosine receptor A1 [3])?
A: 9.1 µM

Q: What about the Activity [4] of the same molecule?
A: inactive

Q: And the Activity [5]?
A: 92.9%

Q: What does the source list for `Nc1sc2c(c1C(=O)NCc1ccccc1)CCN(Cc1ccccc1)C2`?
A: Activity [1]: inactive; Activity [2]: inactive; EC50 (Adenosine receptor A1 [3]): 13.1 µM; Activity [4]: inactive; Activity [5]: 37.6%

Q: For `Nc1sc2c(c1C(=O)c1ccc(Cl)cc1)CCN(Cc1ccccc1)C2`, which Activity [1] is on record?
A: Active

Q: And the Activity [2]?
A: Active

Q: And the EC50 (Adenosine receptor A1 [3])?
A: > 20 µM

Q: And the Activity [5]?
A: 32.6%

Q: Which Activity [1] does the source give for `CN1CCc2c(sc(N)c2C#N)C1` here?
A: inactive

Q: And the Activity [2]?
A: inactive

Q: And the EC50 (Adenosine receptor A1 [3])?
A: > 20 µM

Q: What about the Activity [4] of the same molecule?
A: inactive

Q: And the Activity [5]?
A: 14.8%

Q: For `CN1CCc2c(sc(N)c2C(=O)O)C1`, which Activity [1] is on record?
A: inactive

Q: What about the Activity [2] of the same molecule?
A: inactive

Q: And the EC50 (Adenosine receptor A1 [3])?
A: 11.6 µM

Q: And the Activity [4]?
A: inactive

Q: And the Activity [5]?
A: 77.1%

Q: Which results are given for `CN1CCc2c(sc(N)c2C(=O)NN)C1`?
A: Activity [1]: inactive; Activity [2]: inactive; EC50 (Adenosine receptor A1 [3]): 4.4 µM; Activity [4]: inactive; Activity [5]: 85.7%

Q: For `CCOC(=O)c1c(N)sc2c1CCN(C)C2`, which Activity [1] is on record?
A: inactive

Q: And the Activity [2]?
A: inactive

Q: What about the EC50 (Adenosine receptor A1 [3]) of the same molecule?
A: > 20 µM

Q: What about the Activity [4] of the same molecule?
A: inactive

Q: And the Activity [5]?
A: 14.9%

Q: For `N#Cc1c(N)sc2c1CCN(Cc1ccccc1)C2`, which Activity [1] is on record?
A: inactive

Q: What about the Activity [2] of the same molecule?
A: inactive

Q: What about the EC50 (Adenosine receptor A1 [3]) of the same molecule?
A: 15.2 µM

Q: And the Activity [4]?
A: inactive

Q: What about the Activity [5] of the same molecule?
A: 52%

Q: `CCOC(=O)c1c(N)sc2c1CCN(C(=O)OC(C)(C)C)C2` was tested. Which Activity [1] did it give?
A: inactive

Q: What about the Activity [2] of the same molecule?
A: inactive

Q: What about the Kb (Adenosine receptor A1 [6]) of the same molecule?
A: 0.832 µM

Q: And the EC50 (Adenosine receptor A1 [3])?
A: 13.2 µM

Q: And the Activity [4]?
A: inactive

Q: And the Activity [5]?
A: 32.8%

Q: `CCOC(=O)c1c(N)sc2c1CCN(Cc1ccccc1)C2` [TINORIDINE] was tested. Which Activity [1] did it give?
A: inactive

Q: And the Activity [2]?
A: inactive

Q: What about the EC50 (Adenosine receptor A1 [3]) of the same molecule?
A: 10.3 µM

Q: And the Activity [4]?
A: inactive

Q: What about the Activity [5] of the same molecule?
A: 44.9%

Q: What does the source list for `CCOC(=O)c1c(N)sc2c1CCN(C(=O)[C@H](Cc1ccccc1)NC(=O)OC(C)(C)C)C2`?
A: Activity [1]: inactive; Activity [2]: inactive; Kb (Adenosine receptor A1 [6]): 0.372 µM; EC50 (Adenosine receptor A1 [3]): 7.2 µM; Activity [4]: inactive; Activity [5]: 82.5%

Q: Which results are given for `Nc1sc2c(c1C(=O)O)CCN(Cc1ccccc1)C2`?
A: Activity [1]: inactive; Activity [2]: inactive; EC50 (Adenosine receptor A1 [3]): 8 µM; Activity [4]: inactive; Activity [5]: 68.3%

Q: How did the Activity [1] turn out when `Nc1sc2c(c1C(=O)NCc1cccc(Cl)c1)CCN(Cc1ccccc1)C2` was run?
A: inactive

Q: And the Activity [2]?
A: inactive

Q: And the EC50 (Adenosine receptor A1 [3])?
A: > 20 µM

Q: What about the Activity [4] of the same molecule?
A: inactive

Q: And the Activity [5]?
A: 36%

Q: Which results are given for `CCOC(=O)c1c(N)sc2c1CCNC2`?
A: Activity [1]: inactive; Activity [2]: inactive; EC50 (Adenosine receptor A1 [3]): 11.7 µM; Activity [4]: inactive; Activity [5]: 58.5%

Reference: ChEMBL document CHEMBL1152610, “3- and 6-Substituted 2-amino-4,5,6,7-tetrahydrothieno[2,3-c]pyridines as A1 adenosine receptor allosteric modulators and antagonists” (Bioorg Med Chem, 2009)
